Calls of active or inactive are those of the source. The rule behind the calls is not given here.
Columns and labels:
[1] = system: THP-1; experiment: Effect on Cu/Zn SOD mRNA expression in human THP1 cells at 1 mM after 24 hrs by RT-PCR method; format: functional, cell-based
Method in brief: (§1)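 THP-1 cells (RPMI 1640, 10% heat-inactivated FCS, 37 °C, 5% CO2) were seeded at 2.0 × 10^6 cells/dish and treated for 24 h. Cells were washed with cold PBS and lysed in TRIzol, then analysed by real-time RT-PCR normalized to 18S rRNA. Values are mean ± SD of three independent experiments, with ANOVA and Bonferroni tests.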

[2] = system: THP-1; experiment: Upregulation of Mn SOD mRNA expression in human THP1 cells at 1 mM after 24 hrs by RT-PCR method; format: functional, cell-based; method in brief: as §1
[3] = species on record: Homo sapiens; experiment: Upregulation of HDAC1 inhibition/ERK signalling activation-mediated extracellular SOD protein expression in human THP1 cells at 1 mM after 24 hrs by ELISA; format: cell-based
Method in brief: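 EC-SOD protein content was measured by ELISA in THP-1 cells after 24 h treatment, with cells collected in PBS. Cells were cultured in RPMI 1640 with 10% heat-inactivated FCS at 37 °C and 5% CO2. Values are mean ± SD of three independent experiments, compared against untreated cells.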

[4] = species on record: Homo sapiens; experiment: Upregulation of HDAC1 inhibition/ERK signalling activation-mediated extracellular SOD mRNA expression in human THP1 cells at 1 mM after 24 hrs by RT-PCR method; format: cell-based; method in brief: as §1
[5] = target: Histone deacetylase 1 (Homo sapiens) (UniProt Q13547); experiment: Inhibition of HDAC1 in human THP1 cells assessed as increase in histone H4 acetylation level at 1 mM after 12 hrs by Western blot analysis relative to control; format: cell-based
Method in brief: (§2)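 After 12 h treatment, THP-1 whole-cell extracts (20 μg protein) were run on 12% SDS-PAGE and transferred to PVDF. Membranes were blocked with 1% BSA in PBS and probed with anti-acetyl histone H3 or H4 primary antibodies (1:1000), then a biotin-conjugated secondary antibody (1:1000). Histone loading was checked by Coomassie staining.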

[6] = target: Histone deacetylase 1 (Homo sapiens) (UniProt Q13547); experiment: Inhibition of HDAC1 in human THP1 cells assessed as increase in histone H3 acetylation level at 1 mM after 12 hrs by Western blot analysis relative to control; format: cell-based; method in brief: as §2
[7] = target: Histone deacetylase 1 (Homo sapiens) (UniProt Q13547); experiment: Upregulation of HDAC1 inhibition-mediated histone H4 acetylation-induced extracellular SOD expression in human THP1 cells at 1 mM after 12 hrs by chromatin immunoprecipitation method; format: cell-based
Method in brief: (§3)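 THP-1 cells (5 × 10^6) treated 12 h, at 1 mM or 100 μM per line. Cross-linked with formaldehyde 5 min at room temperature and chromatin sonicated to 150–800 bp. Immunoprecipitated overnight on protein G beads and washed in RIPA I/II and TE. Eluted with RNase A and proteinase K. EC-SOD promoter binding expressed as % of input.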

[8] = target: Histone deacetylase 1 (Homo sapiens) (UniProt Q13547); experiment: Upregulation of HDAC1 inhibition-mediated histone H3 acetylation-induced extracellular SOD expression in human THP1 cells at 1 mM after 12 hrs by chromatin immunoprecipitation method; format: cell-based; method in brief: as §3
[9] = system: THP-1; experiment: Effect on HDAC1 mRNA expression in human THP1 cells at 1 mM after 24 hrs by RT-PCR method; format: functional, cell-based
Method in brief: (§4)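 THP-1 cells in RPMI 1640 with 10% heat-inactivated FCS, 37 °C, 5% CO2. Seeded 2.0 × 10^6 cells per 3.5 cm dish and treated 24 h, at 1 mM for the 1 mM lines and 100 μM for the 100 μM lines. RNA extracted in TRIzol, then real-time RT-PCR normalized to 18S rRNA. Means ± SD of three independent experiments; ANOVA with Bonferroni post hoc.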

[10] = system: THP-1; experiment: Effect on HDAC2 mRNA expression in human THP1 cells at 1 mM after 24 hrs by RT-PCR method; format: functional, cell-based; method in brief: as §4
[11] = system: THP-1; experiment: Effect on HDAC3 mRNA expression in human THP1 cells at 1 mM after 24 hrs by RT-PCR method; format: functional, cell-based; method in brief: as §4
[12] = system: THP-1; experiment: Effect on HDAC8 mRNA expression in human THP1 cells at 1 mM after 24 hrs by RT-PCR method; format: functional, cell-based; method in brief: as §4
[13] = system: THP-1; experiment: Effect on HDAC4 mRNA expression in human THP1 cells at 1 mM after 24 hrs by RT-PCR method; format: functional, cell-based; method in brief: as §4
[14] = system: THP-1; experiment: Effect on HDAC5 mRNA expression in human THP1 cells at 1 mM after 24 hrs by RT-PCR method; format: functional, cell-based; method in brief: as §4
[15] = system: THP-1; experiment: Effect on HDAC6 mRNA expression in human THP1 cells at 1 mM after 24 hrs by RT-PCR method; format: functional, cell-based; method in brief: as §4
[16] = system: THP-1; experiment: Effect on HDAC7 mRNA expression in human THP1 cells at 1 mM after 24 hrs by RT-PCR method; format: functional, cell-based; method in brief: as §4
[17] = system: THP-1; experiment: Effect on HDAC9 mRNA expression in human THP1 cells at 1 mM after 24 hrs by RT-PCR method; format: functional, cell-based; method in brief: as §4
[18] = system: THP-1; experiment: Effect on HDAC10 mRNA expression in human THP1 cells at 1 mM after 24 hrs by RT-PCR method; format: functional, cell-based; method in brief: as §4
[19] = target: Histone deacetylase (Homo sapiens) (UniProt Q13547+O15379+Q9UBN7+Q92769+Q9UQL6+Q8WUI4+Q9BY41+Q96DB2+P56524+Q9UKV0+Q969S8); experiment: Inhibition of HDAC activity in human THP1 cells at 1 mM preincubated for 1 hr followed by substrate addition measured after 2 hrs by fluorescence assay relative to control; format: cell-based
Method in brief: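 This is a cell-based HDAC assay. THP-1 cells at 5.0 × 10^4 cells/well were treated for 1 h, then HDAC substrate was added for 2 h at 37 °C. Lysis/developer solution followed for 15 min at 37 °C. Fluorescence was read at ex 365 nm / em 410–460 nm and compared with untreated cells; mean ± SD, n = 3 independent experiments.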

[20] = target: Histone deacetylase 1 (Homo sapiens) (UniProt Q13547); experiment: Inhibition of recombinant HDAC1 catalytic domain (unknown origin) using HDAC substrate at 1 mM preincubated for 1 hr followed by substrate addition measured after 30 mins by fluorescence assay relative to control
Method in brief: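 Recombinant HDAC1 was mixed with compound in assay buffer, and the reaction was started with HDAC substrate for 30 min at 37 °C in the dark. Developer was then added for 15 min at room temperature. Fluorescence was read at ex 365 nm / em 410–460 nm and compared with untreated control; mean ± SD of three independent experiments.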

Histone deacetylase 1 (Homo sapiens), sequence (Q13547 whole entry, the tested form may be a part): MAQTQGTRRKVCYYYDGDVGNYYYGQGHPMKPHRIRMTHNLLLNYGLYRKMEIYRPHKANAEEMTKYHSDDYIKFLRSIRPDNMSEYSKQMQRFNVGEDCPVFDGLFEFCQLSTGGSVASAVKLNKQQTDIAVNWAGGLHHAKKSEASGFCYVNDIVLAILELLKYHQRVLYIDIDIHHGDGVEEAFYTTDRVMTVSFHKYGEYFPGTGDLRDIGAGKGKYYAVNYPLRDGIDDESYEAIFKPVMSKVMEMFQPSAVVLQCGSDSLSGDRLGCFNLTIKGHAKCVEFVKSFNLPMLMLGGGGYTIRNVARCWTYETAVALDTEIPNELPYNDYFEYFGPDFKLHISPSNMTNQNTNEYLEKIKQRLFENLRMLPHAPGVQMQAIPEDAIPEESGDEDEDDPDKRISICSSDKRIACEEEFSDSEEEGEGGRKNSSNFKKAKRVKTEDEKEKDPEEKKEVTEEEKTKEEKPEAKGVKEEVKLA

For `O=C(O)CCCCCCCCCO`, the Activity [1] was “inactive”, the Activity [2] was “inactive” and the Activity [3] was “Active”. For the same compound, the Activity [4] was “Active”, the fold change (FC) [5] was 2.45 and the fold change (FC) [6] was 1.33. The Activity [7] was “Active”, the Activity [8] was “inactive” and the Activity [9] was “inactive”. The Activity [10] was “inactive”, the Activity [11] was “inactive” and the Activity [12] was “inactive”. The Activity [13] was “inactive”, the Activity [14] was “inactive” and the Activity [15] was “inactive”. The Activity [16] was “inactive”, the Activity [17] was “inactive” and the Activity [18] was “inactive”. For the same compound, the inhibition [19] was 20% and the inhibition [20] was 50%.
